# MsrA act = bovine MsrA enzyme activators, primary screen, biochemical, absorbance, HTS | Methionine sulfoxide reductase A (Bos taurus) | purified bovine MsrA, absorbance read-out | activation, % at 10.6 µM | hit rate 0.3% among 360,000; in the data active = activation above about 7.5%;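 also: 0% = vehicle and 100% = reference activator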
# PKA-R2B act = activators of PKA-R2B holoenzyme, primary screen, biochemical, fluorescence polarization, Cy5-IP20, human. cAMP-dependent protein kinase catalytic subunit beta (Homo sapiens) + cAMP-dependent …. PKA-R2B holoenzyme dissociation; R2B truncated from residue 108, S112A mutant; 0% DMSO only, 100% 113 µM cGMP. activation, % at 11.4 µM. hit rate 0.079% among 340,000;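 active = activation above a cutoff set at the mean over all compounds plus 3 SD, cut at about 18% in these data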;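 also: higher means more holoenzyme dissociation and a rise in polarization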
# Target sequence (P31323 whole entry, looked up, other chains not shown, the tested form may be a part): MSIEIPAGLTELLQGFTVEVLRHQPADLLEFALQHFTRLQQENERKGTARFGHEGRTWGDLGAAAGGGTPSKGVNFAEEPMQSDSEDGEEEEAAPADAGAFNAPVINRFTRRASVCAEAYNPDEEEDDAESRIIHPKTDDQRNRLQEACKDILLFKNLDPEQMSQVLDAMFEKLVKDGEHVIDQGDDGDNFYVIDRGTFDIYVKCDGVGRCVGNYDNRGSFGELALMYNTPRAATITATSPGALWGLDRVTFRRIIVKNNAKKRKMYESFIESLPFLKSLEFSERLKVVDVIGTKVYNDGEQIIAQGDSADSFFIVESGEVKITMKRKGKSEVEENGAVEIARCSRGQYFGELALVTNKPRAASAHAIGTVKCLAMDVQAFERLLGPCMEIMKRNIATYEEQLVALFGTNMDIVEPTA
# VIM-2 inhibitor = VIM-2 metallo-beta-lactamase inhibitors, primary screen, biochemical, epi-absorbance readout, Pseudomonas aeruginosa enzyme. purified VIM-2, nitrocefin hydrolysis, epi-absorbance fluorescence. inhibition, % at 5.6 µM. hit rate 0.89% among 290,000;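 active = inhibition above the mean of all tested compounds plus 3 SD, cutoff set per screening run, cut at about 7.5% in these data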;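 also: red hydrolysis product quenches plate fluorescence so inhibitors raise well fluorescence; 0% = enzyme with DMSO and 100% = DMSO without enzyme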
# PKA-R1A activ = activators of PKA-R1A holoenzyme, primary screen, biochemical, fluorescence polarization, Cy5-IP20, bovine R1A, mouse PKAc; cAMP-dependent protein kinase type I-alpha regulatory subunit (Bos taurus) + …; PKA-R1A dissociation; scaled: DMSO 0%, 113 µM cGMP 100%; activation, % at 11.4 µM; hit rate 0.083% among 340,000;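 active = percent activation above the mean of all tested compounds plus 3 SD, cut at about 19% in these data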;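 also: higher means more PKAc released from R1A so a rise in polarization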
# IMP-1 inh-1 = IMP-1 metallo-beta-lactamase inhibitors, primary screen, biochemical, epi-absorbance readout, Pseudomonas aeruginosa enzyme. AID 1556, 2009. hit rate 0.45% among 290,000. inhibition, % at 5.6 µM. purified IMP-1, nitrocefin hydrolysis, epi-absorbance fluorescence. metallo-beta-lactamase IMP-1 (Pseudomonas aeruginosa);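 active = inhibition above the mean plus 3 SD of all compounds in the same screening run, cut at about 4.5% in these data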;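 also: 0% = IMP-1 with DMSO and 100% = DMSO wells lacking enzyme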
#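 Material – recombinant IMP-1 enzyme, purified · Amount – IMP-1 0.2 nM before substrate addition · Medium – HEPES buffer pH 7.1 with ZnSO4 and Brij 35 · Timing – 25 °C, 15 min preincubation, 25 min reaction · Measured by – plate fluorescence quenching by hydrolysis product, ex 480/em 530 nm · Read-out – percent enzyme inhibition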
# MsrA inhibitor = bovine MsrA enzyme inhibitors, primary screen, biochemical, absorbance, HTS. Methionine sulfoxide reductase A (Bos taurus). purified bovine MsrA, absorbance read-out. inhibition, % at 15.5 µM. hit rate 0.75% among 360,000;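 also: 0% = vehicle wells with enzyme and 100% = reference inhibitor wells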
# IMP-1 inh-2 = IMP-1 metallo-beta-lactamase inhibitors, confirmation, selectivity assay for selective VIM-2 inhibitor project, biochemical, epi-absorbance readout, triplicate. shares compounds with VIM-2 inhibitor. inhibition, % at 5.6 µM. 1,300 tested, under 10 active. purified IMP-1, nitrocefin hydrolysis, epi-absorbance fluorescence. AID 1856, 2009; call rule not given here;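 also: 0% = enzyme with vehicle and 100% = vehicle without enzyme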
# VIM-2 FRET ctr = VIM-2 inhibitors in FRET format, confirmation, artefact control for selective VIM-2 inhibitor project, biochemical, epi-absorbance artifact exclusion; hit rate 23% among 1,300; purified VIM-2, CCF2 FRET substrate hydrolysis; inhibition, % at 5.6 µM; AID 1857, 2009; shares compounds with VIM-2 inhibitor;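 active = inhibition above the mean of all tested compounds plus 3 SD, cut at about 19% in these data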;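 also: 0% = VIM-2 plus DMSO and 100% = no enzyme wells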
# TEM-1 inh = TEM-1 serine beta-lactamase inhibitors, counter-screen for VIM-2 inhibitor project, biochemical, epi-absorbance, HTS; Purified TEM-1, nitrocefin hydrolysis, epi-absorbance fluorescence; hit rate 3% among 1,300; inhibition, % at 5.6 µM; shares compounds with VIM-2 inhibitor;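 active = inhibition above that campaign's mean inhibition plus 3 SD, cut at about 0.46% in these data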;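 also: 0% = TEM-1 with DMSO and 100% = TEM-1 with 100 µM potassium clavulanate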
# Target sequence (P62593 whole entry, looked up): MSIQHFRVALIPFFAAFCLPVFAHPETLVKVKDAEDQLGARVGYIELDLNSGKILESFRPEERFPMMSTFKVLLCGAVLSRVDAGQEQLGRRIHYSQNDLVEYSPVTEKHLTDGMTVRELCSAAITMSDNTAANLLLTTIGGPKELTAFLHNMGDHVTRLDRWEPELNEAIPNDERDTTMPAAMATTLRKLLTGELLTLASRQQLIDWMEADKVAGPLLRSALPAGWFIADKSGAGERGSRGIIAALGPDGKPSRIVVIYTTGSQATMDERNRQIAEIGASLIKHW
# VIM-2 confirm 2 = VIM-2 metallo-beta-lactamase inhibitors, confirmation, biochemical, epi-absorbance, hits shared with IMP-1 screen; shares compounds with VIM-2 inhibitor; purified VIM-2, nitrocefin hydrolysis; inhibition, % at 5.6 µM; hit rate 96% among 1,300; AID 2187, 2009;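 active = inhibition of the VIM-2 beta-lactamase enzyme above about 11% from the earlier first-round screen, limit read from the data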;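 also: 0% = VIM-2 with DMSO and 100% = buffer wells without enzyme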
# MsrA activ conf = bovine MsrA activators, retest, confirmation, biochemical, absorbance, HTS | shares compounds with MsrA act | purified bovine MsrA, absorbance read-out | activation, % at 10.6 µM | hit rate 12% among 1,000; in the data active = activation above about 4%;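 also: enzyme coupled to thioredoxin and thioredoxin reductase with NADPH; 0% = vehicle wells and 100% = reference activator wells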
# MsrA inh confirm = bovine MsrA inhibitors, retest, confirmation, biochemical, absorbance, HTS; shares compounds with MsrA inhibitor; purified bovine MsrA, absorbance read-out; inhibition, % at 15.5 µM; hit rate 41% among 2,300; AID 651822, 2012;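 also: coupled to thioredoxin reductase with NADPH and selenocystamine and DMSO as substrate; 0% = vehicle only and 100% = full effect of reference inhibitor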
# Starred values were filed as active, the others as inactive; x = no result given. This is a sample that favours compounds with a hit; in the whole collection about 2.1% have one here. Rule as the data show it, unless noted: active = inhibition above about 4.5%; inactive = the rest.
SMILES,MsrA act,PKA-R2B act,VIM-2 inhibitor,PKA-R1A activ,IMP-1 inh-1,MsrA inhibitor,IMP-1 inh-2,VIM-2 FRET ctr,TEM-1 inh,VIM-2 confirm 2,others
C=CCCC1CN(Cc2ccc(OC)cc2)S(=O)(=O)c2c(Oc3ccc(C)cc3)cccc2O1 (stereo unspecified),x,x,x,x,x,0.6,x,x,x,x,
Cc1ccc(CSc2ccc3nnc(-c4ccccn4)n3n2)cc1,-0.6,-4.6,21.2*,-1.4,-3.1,0.1,-3.6,-3.1,-5.7,34.0*,
Cc1cccn2c(=O)c3cc(C(=O)NC4CCS(=O)(=O)C4)sc3nc12 (stereo unspecified),-4.1,-2.5,15.2*,-1.4,-3.9,4.0,-2.8,0.5,-5.4,24.4*,
COCCNC(=S)N/N=C(\C)c1ccc(-n2ccnc2)cc1,-2.2,10.6,67.2*,-1.9,-2.4,3.3,1.1,1.5,0.4*,81.7*,
Cc1ccc(-c2ccc(/C=N/n3cnnc3)o2)cc1Cl,-2.9,-7.9,21.4*,-4.1,-3.6,5.0*,-3.8,-8.9,-7.1,44.5*,MsrA inh confirm=3.5
CCCCCCCn1c(=N)n(CC(=O)c2ccco2)c2ccccc21,-2.6,-10.3,18.0*,7.6,-2.7,-0.6,-2.7,-1.4,-5.8,3.4,
CN(CCO)C(=O)c1ccc(-c2nn(C)c(=O)c3ccccc23)cc1,-6.1,8.5,3.1,0.1,-2.8,2.8,x,x,x,x,
O=C(O)CCC(=O)N1CCN(c2ccc(C(=O)c3ccc(F)cc3)cc2)CC1,-10.5,-4.0,15.9*,-13.5,-2.1,4.7*,-3.3,0.5,-5.8,6.5,
CC1CN(C(=O)c2ccccc2)CCC1=NO (stereo unspecified),x,x,x,x,x,0.1,x,x,x,x,
CSC[C@H](NC(=O)COc1cc2c(c3oc(=O)c(C)c(C)c13)CCC(C)(C)O2)C(=O)O,-10.0,-3.4,28.4*,-12.2,-1.4,3.3,-3.1,48.3*,-8.2,33.5*,
Cc1nc(NCCCn2ccnc2)c2oc3ccccc3c2n1,2.1,-14.3,75.8*,-5.4,1.3,0.1,-2.5,-8.4,-5.6,83.0*,
C[C@@H]1CN([C@@H](C)CO)C(=O)CCCn2cc(nn2)CO[C@H]1CN(C)C(=O)CCC(F)(F)F,x,x,x,x,x,-0.1,x,x,x,x,
COc1ccc(Nc2c3c(nc4ccccc24)CCC3)c(OC)c1,-0.9,-0.2,19.2*,11.4,0.1,2.5,-5.3,-2.8,-7.9,22.1*,
COCCN(CCOC)C(=O)[C@H](CCc1ccccc1)NC(=O)[C@H]1O[C@@H](n2cnc3c(N)ncnc32)[C@H](O)[C@@H]1O,x,x,x,x,x,1.3,x,x,x,x,
COc1ccc(OC)c(Nc2cc(C)nc3nc(C)nn23)c1,-4.1,-1.3,14.6*,-5.6,-3.9,0.5,-3.3,-1.7,-3.5,30.4*,
CC1(C(=O)NS(=O)(=O)c2cccc(OC(F)F)c2)CCN1C(=O)CC1CCCC1 (stereo unspecified),-1.4,x,x,x,x,0.9,x,x,x,x,
FC(F)(F)c1cc(Cl)c2nnc(-c3cccnc3)n2c1,-3.0,1.5,-1.8,2.0,-2.7,0.4,x,x,x,x,
COc1ccc(C(=O)N(C)Cc2cnn(Cc3ccccc3)c2)cc1S(=O)(=O)N1CCOCC1,-2.1,-6.8,x,-4.0,x,-0.6,x,x,x,x,
COC(=O)C1=C(C)Nc2sc(C(N)=O)c(N)c2C1c1ccncc1 (stereo unspecified),-11.2,2.6,4.4,-20.2,-0.5,1.3,x,x,x,x,
O=C(O)c1ccccc1NS(=O)(=O)c1cccc(-n2sc3ccccc3c2=O)c1,7.7*,-6.8,19.1*,-3.2,-1.3,0.6,-2.9,-23.7,-6.7,16.7*,MsrA activ conf=3.2
Cc1ccc2c(CC(=O)Nc3ccc4nc(N5CCOCC5)sc4c3)coc2c1,-6.4,1.1,x,-3.1,x,-0.5,x,x,x,x,
Cc1ccc(-c2csc3n[nH]c(=S)n23)cc1,12.4*,-5.2,46.5*,-10.2,0.4,-0.8,-1.5,69.6*,-3.1,56.7*,MsrA activ conf=1.6
CCN(CC)CCNC(=O)c1ccc2c(c1NCCO)C(=O)c1ccccc1C2=O,23.7*,x,13.8*,x,-0.7,13.9*,-4.5,2.3,-7.9,20.2*,MsrA activ conf=8.7*
Cc1ccc(C2C(C(=O)c3ccco3)=C(O)C(=O)N2c2nnc(C)s2)cc1 (stereo unspecified),-0.9,2.4,0.8,0.3,1.4,1.2,x,x,x,x,
Cc1cn([C@H]2C[C@H](O)[C@@H](/C=C/C(=O)NCCc3ccc(S(N)(=O)=O)cc3)O2)c(=O)[nH]c1=O,-10.4,x,x,x,x,1.1,x,x,x,x,
